# Reference: PubChem BioAssay
# The list shows a part of the results. The source made the active and inactive calls.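 The calls were made as follows: active = substances whose mean melting-temperature shift, as a percentage of the reference inhibitor's shift, reaches about 5.3% (limit read from the data); inactive = the rest.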
# Biological target: Carboxy-terminal domain RNA polymerase II polypeptide A small phosphatase 1 (Homo sapiens) (UniProt Q9GZU7)
# Assay: SCP1 melting temperature change from compounds – biophysical, differential scanning fluorimetry, orthogonal assay for Scp-1 inhibitor project, confirmation (AID 540329);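 also: 0% = Tm of DMSO wells and 100% = Tm with sodium orthovanadate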
# Conditions: Recombinant SCP1, Sypro Orange thermal shift Tm; at 40 µM; stronger effect = higher value
# Summary of the method: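 Technique: Protein melting followed by Sypro Orange dye fluorescence | Material: Scp-1 phosphatase domain | Input: Scp-1 protein added from a 10 µM stock solution | Measure: Melting temperature shift relative to vanadate | Times: 20-95 °C thermal ramp | Doses: One dose per compound, 10 mM stock | Benchmarks: Vanadate reference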
# Chain of Carboxy-terminal domain RNA polymerase II polypeptide A small phosphatase 1 (Homo sapiens) (Q9GZU7 76-261 limits assumed): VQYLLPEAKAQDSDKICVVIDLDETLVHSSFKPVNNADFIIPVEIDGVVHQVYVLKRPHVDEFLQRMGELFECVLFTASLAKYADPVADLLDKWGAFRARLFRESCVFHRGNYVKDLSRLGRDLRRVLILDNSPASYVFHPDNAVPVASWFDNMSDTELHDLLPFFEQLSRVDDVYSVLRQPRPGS
row,Compound,thermal shift relative to vanadate control
1,COc1cccc(NC(C)=[N+](C)CCNS(=O)(=O)c2ccc(Cl)cc2)c1,-9.24% (inactive)
2,O=C(COC(=O)c1cnc(Cl)c(Cl)c1)NCc1ccco1,-1.58% (inactive)
3,Nn1cnnc1N/N=C/c1cc([N+](=O)[O-])c(Cl)cc1Cl,-3.64% (inactive)
4,CCOc1ccccc1/C=c1\sc2nc(-c3ccco3)nn2c1=O,4.79% (inactive)
5,COc1ccc(Cc2nnc(NC(=O)Cc3cccs3)s2)cc1,9.39% (active)
6,Cc1cc(/C=C2\SC(=O)N(C)C2=O)c(C)n1-c1cccc(C(=O)O)c1,1.65% (inactive)
7,Cc1ccccc1NC(=O)CN1C(=O)N/C(=C\c2cccn2-c2cccc(C(=O)O)c2)C1=O,7.04% (active)
8,O=C(CCS(=O)(=O)c1ccc(Br)cc1)NCCc1ccc(Cl)cc1,1.56% (inactive)
9,O=C(Cn1nnc(-c2ccc3c(c2)OCO3)n1)NCc1ccco1,2.67% (inactive)
10,C=C1c2cccc(OC)c2O[C@H](C(=O)OCC)[C@@H]1CCCCCC,-6.9% (inactive)
11,Cc1ccc(/C=C/C(=O)Nc2ccc([N+](=O)[O-])c(NC(=O)/C=C/c3ccc(C)o3)c2)o1,11% (active)
12,O=C(COC(=O)c1ccc(F)cc1F)Nc1ncccn1,1.27% (inactive)
13,Cc1c(CCC(=O)O)c(=O)oc2cc(OCc3ccc(Br)cc3)ccc12,-18.2% (inactive)
14,COc1cccc2cc(-c3cc(=O)oc4cc(C)c(O)cc34)oc12,-12.5% (inactive)
15,C[N+](C)(C)CCNC(=O)c1cc[n+](Cc2ccccc2)c(/C=N/O)c1,-22.6% (inactive)
16,O=C(CCNC(=O)c1ccccc1)NN=Cc1ccc(Br)o1,-12.5% (inactive)
17,Cc1ccc(CCNC(=O)c2ccc3nc4ccccc4c(=O)n3c2)cc1,-6.77% (inactive)
18,Cc1c(Cl)cnc(NC(=O)COC(=O)c2ccc(S(=O)(=O)NCc3ccco3)cc2)c1Cl,10.3% (active)
19,C=Cc1ccc(C(=O)N2CCCC(CCC(=O)N3CCN(c4ccccn4)CC3)C2)cc1 (stereo not drawn),-35.8% (inactive)

row,Compound,thermal shift relative to vanadate control
1,O=C(c1cc2c(s1)CCC2)N1CCN(c2ccccc2)CC1,-14.1% (inactive)
2,CS(=O)(=O)C1=NN2C(=N)/C(=C\c3ccc(OCCOc4ccccc4)cc3)C(=O)N=C2S1,280% (active)
3,CCc1ccc(NC(=O)CS(=O)CC(=O)NCCCc2ccccc2)cc1 (stereo not drawn),-12.5% (inactive)
4,Cc1c(CCC(=O)O)c(=O)oc2c(C)c(OCc3ccccc3Cl)ccc12,-3.47% (inactive)
5,COc1ccc(Cl)cc1NC(=O)CCS(=O)(=O)c1ccc(Br)cc1,3.48% (inactive)
6,CCCc1nc(-c2cc3cc(C)ccc3[nH]c2=O)no1,-30.4% (inactive)
7,O=C(CCC(=O)N/N=C/c1ccc(Br)o1)N/N=C/c1ccc(Br)o1,-1.53% (inactive)
8,O=C(COC(=O)CCC(=O)c1cccs1)NCc1ccco1,-2.74% (inactive)
9,C[n+]1ccc(C(=O)NCc2ccccc2)cc1,-7.9% (inactive)
10,COc1ccc(/C=C/C(=O)OCC(=O)NC2CCCCCC2)cc1OC,-3.16% (inactive)
11,O=C(N/N=C/c1ccco1)c1ccc(C(=O)N/N=C/c2ccco2)o1,-14.3% (inactive)
12,N#Cc1c(-c2cccs2)nc(SCC(=O)c2ccc(Br)cc2)[nH]c1=O,-2.02% (inactive)
13,Cc1ccc(NC(=O)COc2ccc(/C=N\NC(=O)c3cccnc3)cc2)cc1C,-4.33% (inactive)
14,CC(C)CCOc1ccc(C(=O)C[N+]2(C)CCOCC2)cc1,-16.6% (inactive)
15,O=c1[nH]n(-c2ccc([N+](=O)[O-])cc2)c(=O)c2ccccc12,2.78% (inactive)
16,O=C(O)c1ccc(N/N=C/c2ccc3ncccc3c2)cc1,4.85% (inactive)
17,COc1ccc(Cl)cc1C=CC=NNC(=O)c1ccncc1,-17.4% (inactive)
18,COc1ccc(NC(=O)CN(C)C(=O)/C=C/c2cn(Cc3ccccc3)nc2-c2cccnc2)cc1,-16.5% (inactive)
19,Cc1ccn2c(=O)nc(SCC(=O)NCc3ccc4c(c3)OCO4)nc2c1,-9.63% (inactive)
